Assay outcomes as filed in PubChem.
GalR3 antagonist = GalR3 antagonists in HEK293 cells, primary screen, cell-based, fluorescence readout | 360,000 compounds, 0.44% hits | Galanin receptor type 3 (Homo sapiens), O60755 | inhibition, % at 3 µM | HEK293 GalR3-CNG cAMP membrane potential fluorescence; galR3 body fused to GalR1 C-terminus;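 active = inhibition above the screen-wide average plus 3 SD, cut at about 13% in these data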;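 also: forskolin and galanin both at EC90 stimulate the cells; cAMP rise reported by CNG channel membrane potential dye signal; 0% = forskolin plus galanin with DMSO and 100% = forskolin alone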
Target sequence (O60755 1-299 limits assumed): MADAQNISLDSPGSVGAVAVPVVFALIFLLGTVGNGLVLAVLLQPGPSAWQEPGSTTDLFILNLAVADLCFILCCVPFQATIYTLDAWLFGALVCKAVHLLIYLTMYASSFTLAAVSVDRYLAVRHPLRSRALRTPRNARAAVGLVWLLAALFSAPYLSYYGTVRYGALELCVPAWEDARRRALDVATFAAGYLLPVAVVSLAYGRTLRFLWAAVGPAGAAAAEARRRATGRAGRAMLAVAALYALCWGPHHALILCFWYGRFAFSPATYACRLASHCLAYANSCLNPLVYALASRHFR
NR2E3 ag-1 = NR2E3 agonists in two-hybrid cells, primary screen, cell-based, luminescence, CHO-S, Gal4-NCOR/VP16-NR2E3; 360,000 compounds, 0.35% hits; inhibition of corepressor binding, % at 3.98 µM; Photoreceptor-specific nuclear receptor (Homo sapiens), Q9Y5X4; luciferase; AID 602229, 2012;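 active = inhibition above the mean of all tested compounds plus 3 SD, cut at about 70% in these data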;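 also: 0% = DMSO with NR2E3 transfected cells and 100% = cells lacking NR2E3 construct; higher means lower luciferase signal from less NR2E3 corepressor binding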
Target sequence (Q9Y5X4 whole entry, looked up, the tested form may be a part): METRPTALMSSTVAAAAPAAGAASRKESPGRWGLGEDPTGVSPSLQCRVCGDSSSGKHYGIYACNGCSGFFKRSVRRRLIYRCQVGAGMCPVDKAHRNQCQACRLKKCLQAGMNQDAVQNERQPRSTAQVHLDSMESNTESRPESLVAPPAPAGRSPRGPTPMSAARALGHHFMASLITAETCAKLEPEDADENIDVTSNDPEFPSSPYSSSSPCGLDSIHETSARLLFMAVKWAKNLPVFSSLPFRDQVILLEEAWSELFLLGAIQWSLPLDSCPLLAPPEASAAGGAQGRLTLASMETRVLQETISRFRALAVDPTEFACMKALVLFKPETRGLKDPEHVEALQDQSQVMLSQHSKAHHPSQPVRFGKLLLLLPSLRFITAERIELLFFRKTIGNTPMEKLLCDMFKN
Env fusion inh = inhibitors of HIV-1 Env-driven cell-cell fusion, primary screen, HeLa-JRFL effector, CEM21 target cells, luciferase; AID 651610, 2012; inhibition, % at 12.3 µM; 360,000 compounds, 1.1% hits;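 active = mean replicate inhibition score of at least 50 and every replicate individually at or above 50; inconclusive = only one of the two criteria met; inactive = mean below 50 and not all replicates reaching 50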;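 also: 0% = plate neutral controls and 100% = maraviroc near 300 nM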
V-ATPase pH = regulators of yeast V-ATPase proton pumping, primary screen, pHLuorin cytosolic pH fluorescence | response, % at 10 µM | 350,000 compounds, 0.37% hits | S. cerevisiae; in the data active = response mostly above about 7.3%, no sharp cut-off; inactive = mostly below about 5.4%; also: actives read high
GAA850 FXN act = FXN promoter activators, primary screen, cell-based, luciferase luminescence, HEK293 lucGAA850; 360,000 compounds, 0.56% hits; activation, % at 6 µM; HEK293 lucGAA850 FXN promoter luciferase reporter, 24 h; percent of 10 µM SAHA response;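 active = activation above the average of all compounds screened plus 3 SD, cutoff fixed separately per campaign, cut at about 7.5% in these data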;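 also: 0% = DMSO wells and 100% = 10 µM SAHA wells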
NR2E3 ag-2 = inhibitors of NR2E3-RetCOR corepressor binding, primary screen, NR2E3 agonist project, biochemical, TR-FRET, GST-NR2E3, biotin-RetCOR | 1536-well | inhibition of corepressor binding, % at 4.78 µM | 320,000 compounds, 0.12% hits | AID 2300, 2010;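 active = percent inhibition above the cutoff of mean plus 3 SD of all tested compounds, set per screening campaign, cut at about 20% in these data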;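 also: 0% = DMSO wells and 100% = biotin wells as full block of FRET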
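Material: NR2E3–RetCOR corepressor complex / Incubation: Compound–protein incubation for 5 h at 4 °C / Dosing: compound at 4.8 µM, single dose / Detection: time-resolved FRET / Benchmarks: high control biotin, low control 0.6% DMSO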
NR2E3 ag confirm-1 = NR2E3 agonists, confirmation, biochemical, TR-FRET | shares compounds with NR2E3 ag-2 | cell-free NR2E3 corepressor release, 5 h | activation (reported as inhibition), % at 3.98 µM | 360 compounds, 39% hits; in the data active = activation above about 20%
PPARg-NCOR2 ctr = agonists of PPARg-NCOR2 corepressor interaction, counter-screen for NR2E3 agonist project, biochemical, TR-FRET; shares compounds with NR2E3 ag-2; TR-FRET PPARg-NCOR2 coregulator interaction; inhibition, % at 3.98 µM; 360 compounds, 45% hits; AID 504787, 2011; in the data active = inhibition above about 20%;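 also: 0% = DMSO vehicle and 100% = wells without protein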
V-ATPase pH SP = yeast V-ATPase proton pumping modulators, confirmation, S. cerevisiae, pH-sensitive GFP, second cherry-pick; shares compounds with V-ATPase pH; S. cerevisiae pHLuorin cytosolic pH, V-ATPase proton transport; response, % at 10 µM; 980 compounds, 2% hits; AID 602197, 2012; in the data active = response above about 24%;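 also: plate controls were vehicle wells for no effect and positive control wells for full effect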
GAA30 counter = GAA30 FXN promoter activators, confirmation, counter-screen for GAA850 frataxin promoter activator project, cell-based, luminescence, HEK293, lucGAA30, triplicate; shares compounds with GAA850 FXN act; HEK293 lucGAA30 FXN promoter luciferase, 24 h; DMSO = 0%, 5 µM ipriflavone = 100%; activation, % at 6 µM; 1,900 compounds, 66% hits;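 active = mean activation above the mean of solvent-only control wells plus 3 SD, cut at about 22% in these data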;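 also: counterscreen of GAA850 promoter hits where activity marks nonselective or luminescence artifacts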
FXN GAA850 conf = FXN GAA850 promoter activators in reporter cells, confirmation, cell-based, luminescence, HEK293 lucGAA850, triplicate; activation, % at 6 µM; HEK293 lucGAA850 FXN promoter luciferase reporter, 24 h; 100% = activation by SAHA; shares compounds with GAA850 FXN act; AID 588351, 2011; 1,900 compounds, 86% hits;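 active = mean activation above a set limit taken from the primary screen, cut at about 8% in these data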;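 also: 0% = DMSO wells and 100% = 10 µM SAHA wells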
NR2E3 ag confirm-2 = NR2E3 agonist confirmation in cells, cell-based, luminescence, CHO-S two-hybrid | inhibition, % at 3.98 µM | CHO-S mammalian two-hybrid NR2E3-NCOR, luciferase luminescence | 2,300 compounds, 51% hits | shares compounds with NR2E3 ag-1 | AID 624378, 2012;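 active = average inhibition above a cutoff equal to the mean inhibition of all tested compounds plus one SD, cut at about 70% in these data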;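 also: 0% = DMSO in NR2E3 cells and 100% = DMSO in cells lacking NR2E3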
VP16 counter = GAL4-VP16 reporter modulators, confirmation, counter-screen for NR2E3 agonist project, cell-based, luminescence, CHO-S, high throughput | shares compounds with NR2E3 ag-1 | CHO-S GAL4-VP16 luciferase reporter | inhibition, % at 3.98 µM | 2,300 compounds, 29% hits;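 active = mean inhibition above a cutoff equal to the average over all tested compounds plus one standard deviation, cut at about 70% in these data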;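 also: luciferase from a UAS reporter driven by GAL4-VP16 transactivation; 0% = DMSO with VP16-transfected cells and 100% = DMSO with cells lacking VP16; higher means less reporter light so more repression of VP16 activity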
* hit, by the source's call; u = inconclusive; x = not tested or not shown. The list is not random: actives were taken first. Their share in the collection is about 2.2%.

SMILES	GalR3 antagonist	NR2E3 ag-1	Env fusion inh	V-ATPase pH	GAA850 FXN act	NR2E3 ag-2	V-ATPase pH SP	others
Cc1nc2c(=O)n(C)c(=O)nc-2n(C)n1	-5	114*	x	-2	-15	38*	x	NR2E3 ag confirm-1=40*;PPARg-NCOR2 ctr=64*;NR2E3 ag confirm-2=100*;VP16 counter=98*
O=C(NCCN1CCC2(CC1)C(=O)NCN2c1ccccc1)c1cccs1	-6	x	-2	x	x	x	x
Cc1ccccc1CN1CCNCC1	-5	1	2	11*	2	-1	1
O=C(Nc1ccc(F)cc1)c1c(O)c2c(n(Cc3ccccc3)c1=O)CCCC2	-2	6	-10	10.0*	3	1	4
COc1ccc(/C=C2\C(=O)NC(=S)N(C)C2=O)cc1C	1	-17	-6	1	1	5	x
C/C(=N\Nc1ccccc1)c1c(O)[nH]c(=O)[nH]c1=O	-3	18	0	16*	0	-1	-3
Cc1ccsc1/C=C1\C(=O)NC(=S)N(C)C1=O	-7	10	-8	11*	3	7	45*
COc1ccc(N2C(=O)/C(=C/c3ccc(C)o3)C(=O)NC2=S)cc1	-8	-5	-10	11*	2	x	82*
C/C(CC(c1ccccc1)c1c(O)c2ccccc2oc1=O)=N\Nc1ccc([N+](=O)[O-])cc1[N+](=O)[O-] (centres undefined)	4	-30	4	-2	0	3	x
Brc1ccc2c(c1)-n1nncc1CNC2	-8	x	35	x	x	x	x
C[C@]1(O)CC[C@H]2[C@@H]3CCC4=CC(=O)CC[C@]4(C)[C@@]3(F)[C@@H](O)C[C@@]21C	2	-10	x	9.2*	2	x	1
COc1ccc(CNCCc2c[nH]c3ccccc23)c(OC)c1OC	-12	-10	u	0	8.1*	2	x	GAA30 counter=13;FXN GAA850 conf=8.7*
Cc1ccc(C2C(S(C)(=O)=O)=C(O)C(=O)N2c2ccccc2)cc1 (centres undefined) (tested in a mixture with another compound)	-1	-10	x	7.7*	0	1	-1
CN1CCN(c2nc(N)cc(=O)[nH]2)CC1	-8	-29	12	-1	1	0	x
O=P(OCCCl)(OCCCl)OCCCl	1	x	x	x	x	x	x
O=C(O)CCl	4	x	x	x	x	x	x
c1ccc(-c2nc3ccccc3nc2-c2ccc(CN3CCC(n4nnc5ccccc54)CC3)cc2)cc1	-8	x	1	x	x	x	x
CC(C)(O)C(=O)Nc1ccc([N+](=O)[O-])c(C(F)(F)F)c1	1	-12	x	-3	12*	1	x	GAA30 counter=16;FXN GAA850 conf=7
O=S(=O)(c1ccc(Cl)cc1)N1Cc2ccc(Br)cc2-n2nncc2C1	-9	x	41	x	x	x	x
Cc1ccc([N+](=O)[O-])cc1	-1	-11	x	21*	-1	3	4
O=C(NCCN1CCC2(CC1)C(=O)NCN2c1ccccc1)c1ccccc1F	-4	x	20	x	x	x	x
CCOC(=O)c1cc2c(cn1)[nH]c1ccccc12	0	-37	-18	-4	2	3	0
CCOc1ccc(N2C(=O)/C(=C/c3ccc(C)o3)C(=O)NC2=S)cc1	-10	-28	-16	6	1	1	x
C/C(=N\N1CCCCCC1)c1c(O)n(-c2ccc(C)cc2)c(=O)[nH]c1=O	-2	-13	-1	8.7*	3	3	-4
O=c1oc2ccccc2c(O)c1C(c1ccc([N+](=O)[O-])cc1)c1c(O)c2ccccc2oc1=O	-3	10	-3	12*	1	x	1
SMILES	GalR3 antagonist	NR2E3 ag-1	Env fusion inh	V-ATPase pH	GAA850 FXN act	NR2E3 ag-2	V-ATPase pH SP	others
Cc1cc(OCC(=O)N2CCC(C(=O)O)(c3ccccc3)CC2)c2c(C)c(C)c(=O)oc2c1	-4	-31	x	10*	0	-1	0
CN1CCCC1CCOC(C)(c1ccccc1)c1ccc(Cl)cc1 (centres undefined)	-9	-46	15	1	-2	x	x
O=C(c1ccccc1)N1Cc2cc(Br)ccc2-n2nncc2C1	-4	x	-12	x	x	x	x
COc1cccc(NC2=NCCS2)c1	-6	x	-4	x	x	x	x
O=C(NC1CCCCC1)N1Cc2cc(Br)ccc2-n2nncc2C1	-3	x	31	x	x	x	x
COc1ccccc1CCNCc1ccc(OC)c(OC)c1OC	-9	-6	15	1	-1	0	x
CCOC(=O)c1ccccc1N	-5	-19	x	1	0	x	x
O=C1C=C2C=C[C@@H]3CC2(O1)[C@H]1CCCCN31	-3	-25	23	-2	8.1*	-2	x	GAA30 counter=36*;FXN GAA850 conf=14*
Cc1ccc2nc(N3CCN(C)CC3)[nH]c2c1	-4	-51	-80	12*	5	1	0
O=C(NCCN1CCC2(CC1)C(=O)NCN2c1ccccc1)c1ccc(F)cc1	-9	x	-12	x	x	x	x
